# In PubChem BioAssay AID504535 (Broad Institute, 2011):
# Values joined by “and” are separate entries in the source; they are usually repeats but may differ in a detail not shown here. Identical values can stand only once. Results filed as inconclusive are left out. Active and inactive are the calls of the source.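 How the source made its calls: active means luminescence drop with fitted half-effect dose at most ten times the top tested dose, in every repeat; inconclusive means repeats disagree, flat moderate inhibition, or unreliable curve fit; inactive means every repeat flat, too weak, or signal rising.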
# System: not listed separately
# Assay: inhibitors of HMLE_shECad breast CSC-like cells, dose response, cell-based, CellTiter-Glo luminescence, primary HTS retest, dry powder, set 5 (AID 504535)
# Conditions: HMLE_shECad viability, CellTiter-Glo luminescence, 72 h; at 19.5 µM (top of the series)
# Method in brief: (§1)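 Assay system: HMLE_shECad cells, E-cadherin-knockdown EMT-induced breast cancer stem cell model. Amount: 2000 cells/well. Medium: serum-free CSC medium. Compound: 100 nL pinned compound. Times: about 72 h compound exposure at 37 °C, 5% CO2. Signal: CellTiter-Glo ATP luminescence, reagent diluted 1:3 in PBS.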
row,Structure (SMILES),"activity change, negative = inhibition"
1,C/C(=C\C(=O)NC1=NCCS1)c1ccc(C)cc1,-1.94% (inactive)
2,CCN(CC)C(=O)c1ccc(COc2ccccc2)o1,8.61% (inactive)
3,Cc1csc(NC(=O)c2ccc(COc3cccc(S(C)(=O)=O)c3)o2)n1,-13.6% (inactive)
4,C/C(=C\C(=O)NC1=NCCS1)c1ccc(CC(C)C)cc1,3.46% (inactive)
5,CNC(=O)c1csc(NC(=O)c2ccc(COc3ccccc3)o2)n1,-8.68% (inactive)
6,Cc1csc(NCc2ccc(COc3ccccc3)o2)n1,-11.4% (inactive)
7,Cn1c(C(=O)NC2=NCCS2)cc2ccccc21,-9.82% (inactive)
8,COCc1ccc(C(=O)Nc2nc(C)cs2)o1,1.05% (inactive)
9,O=C(Nc1nncs1)c1ccc(COc2ccccc2)o1,-7.89% (inactive)
10,CC(C)NC(=O)c1ccc(COc2ccccc2)o1,-14.2% (inactive)

# Same assay, conditions: HMLE_shECad viability, CellTiter-Glo luminescence, 72 h; at 30 µM (top of the series)
row,Structure (SMILES),"activity change, negative = inhibition"
1,Cc1ccc2cc(C(=O)NC3=NCCS3)n(C)c2c1,-12.6% (inactive)

# System: HMLE_shECad viability, CellTiter-Glo luminescence, 72 h
# Assay: as above
# Conditions: not given
# Method in brief: as §1
row,Structure (SMILES),AC50
1,COc1cccc(OCc2ccc(C(=O)Nc3nc(C)cs3)o2)c1,0.348 µM
2,Cc1csc(NC(=O)c2ccc(COC3CCCCC3)o2)n1,17 µM
3,O=C(COc1c(Cl)cc(Cl)cc1Cl)N/N=C/c1ccc[nH]1,1.44 µM
4,O=C(Nc1nc(C(F)(F)F)cs1)c1ccc(COc2ccccc2)o1,13.2 µM
5,Cc1csc(NC(=O)c2ccc(CNc3ccccc3)o2)n1,0.676 µM
6,Cc1ccc(OCc2ccc(C(=O)Nc3nc(C)cs3)o2)cc1,2.51 µM
7,N#Cc1ccc(/C=C/C(=O)NC2=NCCS2)cc1,29.2 µM
8,CC(C)Cc1ccc(/C=C/C(=O)NC2=NCCS2)cc1,0.57 µM
9,Cc1cccc(OCc2ccc(C(=O)Nc3nc(C)cs3)o2)c1,0.259 µM and 0.332 µM
10,Cc1csc(NC(=O)c2ccc(COCc3ccccc3)o2)n1,6.04 µM
11,Cc1csc(NC(=O)c2ccc(COc3ccccn3)o2)n1,17.8 µM
12,Cc1csc(NC(=O)c2ccc(CCc3ccccc3)o2)n1,0.895 µM
13,N#Cc1csc(NC(=O)c2ccc(COc3ccccc3)o2)n1,18.1 µM
14,CC(C)c1ccc(/C=C/C(=O)N(C)C2=NCCS2)cc1,21.2 µM
15,CC(C)c1ccc(/C=C/C(=O)NC2=NCCS2)cc1,2.97 µM
16,Cc1cc(C)c(OCC(=O)N/N=C/c2ccc[nH]2)c(C)c1,9.43 µM
17,CC(C)c1ccc(/C=C/C(=O)Nc2cncs2)cc1,11.4 µM
18,Cc1cc(Br)ccc1OCC(=O)N/N=C/c1ccc[nH]1,3.76 µM
19,CCc1ccc(/C=C/C(=O)NC2=NCCS2)cc1,1.67 µM
